MDM2 E3 inh = inhibitors of human Mdm2 E3 ubiquitin ligase. AID 1230. signal enhancement, % at 5 µM. 210,000 compounds, 0.11% hits. cell-based MDM2 ubiquitination luciferase reporter, 2 h; 0 = plate control, 100 = twice control, blank-subtracted. Q00987;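 active = signal enhancement of 30% or more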;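 note: luminescence tracks abundance of the self-degrading MDM2-luciferase fusion protein; higher signal means inhibition of MDM2 E3 ligase activity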
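Assay system: mammalian cells stably expressing self-ubiquitinating, self-degrading MDM2 E3–luciferase fusion. Quantity: 2000 cells in each well. Medium: DMEM culture medium. Compound dosing: single-point 5 µM. Timing: cell settling 4 h, compound treatment 2 h, both 37 °C. Technique: luciferase luminescence. Read-out basis: percent signal gain over controls, blank-subtracted. Benchmarks: plate controls and plate blanks.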
S1P3 antag = S1P3 (human) receptor antagonism. CHO S1P3 NFAT-BLA reporter, FRET fluorescence, antagonist mode. inhibition, % at 4.98 µM. 170,000 compounds, 0.27% hits. AID 485;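 active = inhibition above the plate cutoff, the mean inhibition of test wells on that plate plus 3 SD, cut at about 28% in these data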;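 note: cells challenged with S1P at its EC80 of 0.8 µM; blue over green emission ratio from cleaved BLA substrate after 4 h stimulation; 0% = S1P-stimulated wells and 100% = unstimulated DMSO-only wells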
Target sequence (Q99500 whole entry, looked up): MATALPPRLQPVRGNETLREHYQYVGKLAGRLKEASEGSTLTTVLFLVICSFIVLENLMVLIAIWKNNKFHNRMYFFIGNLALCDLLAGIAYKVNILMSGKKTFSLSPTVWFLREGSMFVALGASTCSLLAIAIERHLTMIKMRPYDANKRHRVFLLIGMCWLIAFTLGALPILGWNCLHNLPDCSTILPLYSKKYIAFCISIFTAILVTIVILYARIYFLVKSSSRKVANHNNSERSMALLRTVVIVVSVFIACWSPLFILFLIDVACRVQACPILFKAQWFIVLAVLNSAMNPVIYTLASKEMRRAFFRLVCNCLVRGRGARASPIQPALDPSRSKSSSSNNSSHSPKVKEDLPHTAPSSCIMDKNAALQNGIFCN
Hsp70 activator = transcriptional activators of Hsp70. HeLa Hsp70 promoter luciferase reporter, luminescence; scaled: vehicle 0, proteasome-inhibitor control 100%. activation, % at 10 µM. 200,000 compounds, 0.04% hits. AID 1203;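 active = activation above the mean across all tested compounds plus 3 SD, cutoff set per campaign, cut at about 5.5% in these data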;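 note: 100% = MG132 at 30 µM as the positive control and 0% = DMSO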
CHOP inhibitor = blocks CHOP induction under ER stress; AID 2732; CHO-K1 CHOP-promoter luciferase, tunicamycin-induced, 15-18 h; inhibition, % at 10 µM; 220,000 compounds, 3.8% hits;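 active = compounds that reduced the stress-induced luciferase reporter signal by more than about 70% of percent inhibition, limit read from the data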;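 note: 0% = tunicamycin plus vehicle and 100% = wells without tunicamycin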
An asterisk follows results filed as active; / = no result shown; ! = repeats disagree. Rows were chosen to be rich in hits. Some 4% of all compounds tested hit in one or more screens of this group.

SMILES | MDM2 E3 inh | S1P3 antag | Hsp70 activator | CHOP inhibitor
COc1cc(NC(=O)Nc2ccc3c(c2)OCO3)cc(OC)c1OC | 2.3 | -2.9 | -0.3 | -8.0
O=C(CSc1nnc(-c2ccccc2)n1Cc1ccco1)NCc1ccc2c(c1)OCO2 | -10.8 | / | -0.5 | 1.1
CC1(C)CC(=O)CC(=Nc2ccc(C(=O)O)cc2)C1 | -7.1 | 103.2* | 0.9 | -4.7
CCn1cc(C(=O)NCCCN2CCC(C)CC2)c2cc(OC)c(OC)cc2c1=O | -4.1 | -29.0 | -0.4 | -28.7
CCOC(=O)c1sc2nc(NC(=O)C(C)(C)C)sc2c1C | -18.4 | 24.4 | 0.3 | 76.8*
Brc1ccc(CSc2nccn2-c2ccccc2)cc1 | -18.3 | / | -0.3 | 76.1*
CCCCSc1ncnc2[nH]ncc12 | -19.9 | 3.1 | / | 7.5
CN(C)C(CNS(=O)(=O)c1ccc(Cl)cc1)c1cccnc1 (stereo unspecified) | -35.2 | / | -0.1 | 34.9
Cc1nc2scc(-c3ccccc3)c2c(=O)n1N=C1C=CC(=O)C=C1 | -3.7 | -10.2 | 0.9 | 109.7*
O=C(CC1SC(=Nc2ccc(OC(F)F)cc2)N(CCN2CCOCC2)C1=O)Nc1ccc(F)cc1F (stereo unspecified) | -5.6 | 2.1 | -0.3 | 26.5
O=C(N/N=C/c1ccc(F)cc1)c1cc(-c2ccc3c(c2)OCO3)n[nH]1 | -0.4 | -1.7 | / | 0.4
Cc1cccn2c(=O)c(C=O)c(N3CCSCC3)nc12 | 0.9 | -10.6 | / | 4.2
Cc1ccccc1N1C(=O)C(Oc2ccc(Cl)cc2)C1CNC(C)(C)C (stereo unspecified) | -10.8 | 1.9 | -0.3 | 20.0
Cc1ccccc1N(CC(=O)N/N=C/c1ccc(F)cc1)C(=O)c1ccccc1 | -20.5 | / | -0.2 | 88.9*
Cn1cc(Br)c(-c2cccc(NC(=O)CCC(=O)O)c2)n1 | 2.0 | 7.1 | / | 5.4
O=C(COc1ccc(Cl)cc1Cl)Nc1c(-c2cccs2)nc2ccccn12 | -5.3 | 7.1 | -0.2 | 85.1*
CN1CCN(c2ccccc2NC(=O)c2cccc(OCc3ccccc3)c2)CC1 | -18.6 | 4.2 | -0.1 | 78.5*
CCCCC1(Cc2ccc([N+](=O)[O-])cc2)C(=O)N(c2ccccc2)N(c2ccccc2)C1=O | -11.1 | / | -0.1 | 77.0*
Cc1cccc(Oc2cnn(C(C)(C)C)c(=O)c2Cl)c1 | / | / | -0.2 | 71.2*
O=C(NCc1cccc(Cl)c1)c1ccc(S(=O)(=O)Nc2cccc(C(F)(F)F)c2)cc1 | 3.2 | -7.3 | -0.4 | 90.4*
COC(=O)C1=C(N)Oc2cc(C)n(C)c(=O)c2C1c1ccc(Cl)c(Cl)c1 (stereo unspecified) | -5.1 | -29.3 | -0.6 | 34.1
N#CC(C#N)=C/C(C#N)=C(/N)N1CCN(c2ccc(Cl)cc2)CC1 | -15.1 | / | -0.4 | 80.4*
CN(Cc1cnccn1)Cc1ccccc1OCC(O)CN1CCc2ccccc2C1 (stereo unspecified) | -9.1 | -1.7 | 0.2 | -2.8
C/C(=N\NC(=O)COc1ccc(C(C)(C)C)cc1)c1cc2ccccc2o1 | -35.2 | -6.1 | 0.0 | 73.8*
Cc1ccc(CNC(=O)CCc2c(C)nc3c(c(C)nn3-c3ccc(C)cc3)c2C)cc1 | 11.3 | -9.8 | -0.2 | 50.7
SMILES | MDM2 E3 inh | S1P3 antag | Hsp70 activator | CHOP inhibitor
Cc1ccc(C(=O)COC(=O)CCCC(=O)Nc2cc(C(F)(F)F)ccc2Cl)cc1C | -9.0 | -0.8 | -0.3 | 28.8
Cc1ccsc1/C=N/n1c(C2CCCCC2)n[nH]c1=S | -10.0 | 4.9 | -0.3 | 84.4*
Cc1ccc(S(=O)(=O)N(C)C)cc1-n1c(SCC(=O)Nc2ccc(F)c(F)c2F)nc2ccccc2c1=O | -14.8 | -2.5 | -0.3 | 1.3
O=C(Nc1cc2c(oc1=O)CCCC2=O)c1ccccc1 | -6.3 | / | 0.2 | 76.1*
O=C(Nc1ccccc1N1CCCCC1)c1cnccn1 | -4.5 | -4.0 | -0.2 | 79.8*
CCOC(=O)c1ccc(NC(=O)Cc2coc3cc4c(cc23)CCC4)cc1 | -8.9 | -6.6 | 0.2 | 76.7*
OCCNc1nc(Cl)nc(NCc2ccco2)n1 | 0.9 | -17.8 | -0.2 | 17.2
C/C(=N\NC(=O)Nc1ccccc1)c1ccc2ccccc2c1 | 0.6 | -13.1 | -0.3 | 80.3*
CCOC(=O)c1c(C)[nH]c(O)c1C=Nc1ccc(C(F)(F)F)cc1 | -6.9 | / | -0.1 | 81.8*
O=C(O)c1nn(CC(=O)N(C2CCCCC2)C2CCCCC2)c(=O)c2ccccc12 | -4.6 | -10.0 | -0.1 | 93.4*
O=C(O)CCN1C(=O)/C(=C\c2ccc(-c3nc4ccccc4s3)o2)SC1=S | -17.1 | / | -0.2 | 74.2*
CCN1C(=O)C(CC(=O)Nc2ccc(Br)cc2)N(CCCc2ccccc2)C1=S (stereo unspecified) | -23.0 | / | -0.1 | 89.3*
COc1ccc(/C=C/c2nc(-c3ccccc3O)n[nH]2)cc1 | -26.6 | 2.5 | 0.2 | 78.9*
CCCC1CCC(c2nc(-c3cccnc3)no2)CC1 (stereo unspecified) | -4.4 | 3.9 | 0.1 | 89.3*
Cc1nnc(NC(=O)CSc2nc3c(c(=O)n2CCc2ccccc2)SC(C)C3)s1 (stereo unspecified) | -7.2 | 27.8 | -0.2 | 92.7*
O=c1cc(-c2ccccc2)n(S(=O)(=O)c2ccc3ccccc3c2)o1 | / | / | -0.3 | /
NC(=O)c1nc(-c2cccs2)nc2c1[nH]c(=O)n2-c1ccc(F)cc1 | -4.7 | -12.3 | -0.3 | 76.4*
Cc1cc(C(=O)CSc2nc3ccccc3c(=O)n2C)c(C)n1Cc1ccc2c(c1)OCO2 | -4.0 | 9.5 | -0.2 | 78.7*
Cn1c(CSCc2ccc(Cl)cc2)nnc1SCC(=O)Nc1nc2ccccc2s1 | -0.4 | / | -0.2 | 91.9*
C/C(=N/NC(=O)Nc1ccccc1)c1ccc(C)cc1 | 15.9 | -12.5 | -0.2 | 62.1
CC(C)(C)c1ccc(/C=N/Nc2ccc(C(=O)O)cc2)cc1 | -83.9 | -8.1 | -0.4 | 83.5*
O=C(COC(=O)c1ccc(CNS(=O)(=O)c2ccc(F)c(Cl)c2)cc1)NCC1CCCCC1 | -6.9 | -5.7 | -0.4 | 35.1
COc1ccccc1CNCC(=O)Nc1ccccc1-n1cccc1 | -4.1 | 13.9 | -0.1 | -30.2
COc1ccc2cc3c(N)nn(C(=O)Cc4ccccc4OC)c3nc2c1 | -19.4 | -8.7 | -0.3 | 81.0*
Cc1ccc(N(CC(O)Cn2c3ccccc3c3ccccc32)S(C)(=O)=O)c(C)c1 (stereo unspecified) | 24.4 | / | 0.3 | 85.2*
CCOc1ccc(NC(=O)CN2C(=O)S/C(=C/c3cccn3C)C2=O)cc1 | 1.6 | -16.9 | -0.6 | -6.8
COc1cccc(/C=N/Nc2ccc(S(=O)(=O)O)cc2)c1O | -6.5 | / | -0.2 | 1.2
FC(F)(F)c1cccc(OCC2CNC(=S)O2)c1 (stereo unspecified) | / | 15.1 | / | 8.1
COc1cccc2sc(N(CCCN(C)C)C(=O)c3sc4ccccc4c3Cl)nc12 | -12.2 | -10.4 | -0.3 | 37.3
